Among the data in ChEMBL document CHEMBL4513216, “Probing the Open Global Health Chemical Diversity Library for Multistage-Active Starting Points for Next-Generation Antimalarials” (ACS Infect Dis, 2020) are cytotoxicity values, retold here.

This data set is described as follows: Toxicity liver stage against HepG2, at 10uM. To be noted: human, HepG2-A16-CD81EGFP cells; read-out: INHIBITION
The data set is classed as cell-based. Set-up: test concentration 10 uM, cell line HepG2-A16-CD81EGFP. An outline of the steps:
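Uninfected HepG2-A16-CD81EGFP cells, 3 × 10^3 per well, 1536-well, plated on prespotted compound at 10 μM final, parasite-free screening media added to match infected plates; puromycin 10 μM positive, DMSO 0.5% negative; run in parallel with 48 h PbLuc assay at 37 °C, 5% CO2; viability by CellTiter-Glo luminescence, normalized to controls.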
For `Cc1ccc2[nH]c3c(c2c1)CN(C(=O)CN(C)CC1OCCO1)CC3`, the cytotoxicity at 10 µM is 6.5%.
As to `Cc1cc(CN2CCN3C[C@H](c4ccccc4)[C@@H](CO)[C@H]3C2)on1`, the cytotoxicity at 10 µM was determined as 7.66%.
For the compound `COc1ccc(C2CC(=O)Oc3cc(C)[nH]c(=O)c32)cc1O` (stereo unspecified), the cytotoxicity at 10 µM was -4.47%.
As for `CN(C)S(=O)(=O)c1ccc(-c2nc(C#N)c(NC3CC3)o2)o1`, the figure is -18.4%; as for `Cn1nc(CNC(=O)CC#N)c2c1CN(C(N)=O)CC2`, 3.8%; as for `CC(=O)N1CCc2ncc(CNC(=O)C3CCC3)n2CC1`, 7.48%.
Take `COc1cc(N2C[C@H](C(=O)N3CCCC3)[C@@H]3CCO[C@@H]3C2)ncn1`: the cytotoxicity at 10 µM is -0.211%.
As for `c1cc(-c2ccc3c(c2)C2(CC3)CCN(c3nncs3)CC2)ccn1`, the figure is 1.13%; as for `COc1cc(NC(=O)NCC2CCCO2)cc(OC)c1` (stereo unspecified), 15.6%; as for `CCn1cc(NC(=O)c2cc(C)nc(N3CCOCC3)n2)cn1`, 6%.
As for `CN(C)C(=O)c1cccc(C2CNCCN2C)c1` (stereo unspecified), the figure is -3.15%; as for `CN(C)c1cncc(C2CCN(CCO)CC2)n1`, 3.29%; as for `CC(=O)N1CCCN(CCCc2ccccc2)CC1`, -9.28%.
As for `CN(Cc1ccccc1F)C(=O)c1cc(Cl)c[nH]1`, the figure is -5.45%; as for `CCn1nc(C)c(CNC(=O)NCC(C)(O)c2ccsc2)c1C` (stereo unspecified), 7.59%; as for `O=C(NCCc1ccccn1)NC1CCN(c2ccccc2)C1=O` (stereo unspecified), -2.84%.
In the case of `O=C(C(CNCc1cccc(O)c1)c1ccccc1)N1CCOCC1` (stereo unspecified), the cytotoxicity at 10 µM is -2.06%.
As for `CNC(=O)C1CCC(NC(=O)c2cc(C3CC3)n(C(C)(C)C)n2)CC1` (stereo unspecified), the figure is 4.74%; as for `CCCS(=O)(=O)NC(=O)c1ccc(CC)o1`, -8.37%.
With `CC(Cc1ccco1)NC(=O)CSc1nnc[nH]1` (stereo unspecified), the cytotoxicity at 10 µM came to 13%.
Then `Cc1oc(C(=O)O)cc1S(=O)(=O)Nc1cccc(-n2nccc2C)c1`, with 4.46%; and `COCCN1C(=O)C[C@@H]2[C@H]1CCN2C(=O)COc1ccccc1`, with -0.902%.
Then `CCN(Cc1nccs1)Cc1cc(Cl)ccc1OC`, with -1.06%; and `CCCn1nc(C)c2c1NC(=O)CC2c1ccc(CN2CCCC2)s1` (stereo unspecified), with 0.355%.
As for `CN(CCc1ccccn1)C(=O)CCC1CCCN(S(C)(=O)=O)C1` (stereo unspecified), the figure is 4.77%.
In the case of `CC(=O)N[C@@H]1C[C@H](Cc2ccccc2)O[C@H](c2ccc(C(=O)O)cc2)C1`, the cytotoxicity at 10 µM was found to be 2.76%.
Then `O=C(CCN1CCOC(C(F)(F)F)C1)NCc1cccc(Cl)c1` (stereo unspecified), with 2.04%; and `Cc1cccc(C(C(=O)NCc2nc(-c3cccnc3)no2)N(C)C)c1` (stereo unspecified), with 6.45%; and `COc1cccc(CN2CCN(CC(C)C)C(=O)C2C)c1O` (stereo unspecified), with 2.02%.
Then `COC(=O)c1cccc(S(=O)(=O)NC(=O)COC2CCCC2)c1`, with -1.03%; and `Cc1cnn(C2CN(Cc3nc(-c4ccsc4)no3)C2)c1`, with -3.88%; and `CCc1nc(CNc2ccc(C(=O)N3CCSCC3)cc2C)no1`, with -6.99%.
Then `Cc1cc(CN(C)C2CCCN(c3cccnn3)C2)no1` (stereo unspecified), with -2.45%; and `O=C(NCC1COC2(CCOCC2)O1)c1csc(-c2cccc(Cl)c2)n1` (stereo unspecified), with -10.7%; and `Cc1nc2cc(O)nn2c(C)c1CCC(=O)NCc1cc(Br)cs1`, with -3.04%.
On to `Cc1cc(C)c(CNC(=O)NCC(O)c2ccccc2)c(=O)[nH]1` (stereo unspecified), for which the cytotoxicity at 10 µM was -10%.
In the case of `NC(=O)CC1CCN(C(=O)NCc2ccc(-c3ccn[nH]3)cc2)CC1`, the cytotoxicity at 10 µM is -2.38%.
As to `CCCc1n[nH]c(C2CN(C(=O)c3ccc4c(c3)COC4)CCO2)n1` (stereo unspecified), the cytotoxicity at 10 µM was -12.4%.
As for `CCNc1cc2c(nn1)CCN(C(=O)Cc1c(C)nn(C)c1C)C2`, the figure is -8.25%.
As for `COc1c(CNC2CCCOc3ccccc32)c(C(C)C)nn1C` (stereo unspecified), the cytotoxicity at 10 µM is -3.48%.
Consider `O=C(c1nn(-c2ccccc2F)cc1O)N1CCCCC1`, for which the cytotoxicity at 10 µM was 3.36%.
Turning to `COc1cc(C(=O)NS(=O)(=O)c2ccc(C#N)cc2)ccc1C`, the cytotoxicity at 10 µM is -6.56%.
Regarding `COc1ccc(C(=O)NS(=O)(=O)c2cccc(C#N)c2)cc1`, the cytotoxicity at 10 µM was -2.97%.
For the compound `CCc1ncncc1C(=O)N1CCN(Cc2cscn2)CC1`, the cytotoxicity at 10 µM was 0.512%.
Turning to `Cc1nc2cc(=O)[nH]n2c(C)c1CC(=O)NCc1ccoc1`, the cytotoxicity at 10 µM was -10.4%.
Take `CC(Cn1ccnc1)NC(=O)NCc1ccccn1` (stereo unspecified): the cytotoxicity at 10 µM is -6.66%.
In the case of `Cc1cnn(CCNCc2csc(-c3ccc(C)o3)n2)c1`, the cytotoxicity at 10 µM was -1.64%.
For `COC(=O)CN1CCC(C(=O)c2cc(F)ccc2F)CC1`, the cytotoxicity at 10 µM was -6.52%.
Then `CCc1nc(C2CCCN2CC(=O)N2CCCc3ccccc32)no1` (stereo unspecified), with -25.2%; and `CCOc1ccccc1OC1CCN(C(=O)c2csnn2)CC1`, with -5.5%.
In the case of `O=C(Cc1ccc2c(c1)CCO2)N1CCN(c2ccncc2)CC1`, the cytotoxicity at 10 µM is -4.8%.
As for `CN(Cc1ccsc1)C(=O)Nc1ccc(N2CCCC2)nc1`, the cytotoxicity at 10 µM was -10.5%.
As for `COc1ccc(CC(=O)N2CCCC(n3nc(C)cc3C)C2)cc1` (stereo unspecified), the figure is 0.471%; as for `Cc1cc(C(=O)NCc2ccc(N3CCCC(C(N)=O)C3)cc2)on1` (stereo unspecified), -9.56%; as for `Cc1nn(C)c(N(C)C)c1CNCc1ccccc1CO`, -8.84%.
As for `Cc1nc(C2CCCN(C(=O)c3cccc4c3OCCO4)C2)no1` (stereo unspecified), the figure is -8.93%.
Then `Cc1cnn(CC2CCCN2C(=O)c2cnc(-c3ccco3)s2)c1` (stereo unspecified), with -7.43%; and `COCC(=O)NC(C)Cc1cccc(OC)c1` (stereo unspecified), with -10.6%.
Take `CCCc1noc(CCC(=O)N2CCCC2c2noc(C3CC3)n2)n1` (stereo unspecified): the cytotoxicity at 10 µM was -9.98%.
As for `CCOc1ccnc(N2CCN(C(=O)c3cn[nH]c3CC)CC2)n1`, the figure is -6.69%; as for `N[C@@H](Cc1ccccc1)c1nnc(S(=O)(=O)Cc2ccc(Cl)cc2)o1`, 14.2%; as for `CCOC[C@H]1CC[C@H]2[C@H](CCN2Cc2c(C)noc2C)O1`, 3.23%.
Then `CNC(=O)CN1CC[C@H]2CN(C(=O)c3ccoc3)C[C@H]2C1`, with -2.8%; and `COCC(=O)N1Cc2ccnn2CC(COCCN(C)C)C1` (stereo unspecified), with 6.82%.
As for `CS(=O)(=O)NCc1cnc2n1CCN(Cc1cccnc1)CC2`, the figure is 5.66%; as for `N#Cc1ccccc1N1CC2(CCCCN2CC2CC2)CC1=O` (stereo unspecified), 10.7%.
As for `COc1c(CNCCNC(=O)c2ccccc2)c(C)nn1C`, the cytotoxicity at 10 µM was -4.74%.
Turning to `Cc1noc(C)c1CN1CCCC2(C1)CN(c1nccs1)CCO2` (stereo unspecified), the cytotoxicity at 10 µM is 8.47%.
Then `Cc1ccc(CN2CCOC3(COCCN(S(C)(=O)=O)C3)C2)o1` (stereo unspecified), with 11.7%; and `O=C1COC2(CCN(S(=O)(=O)C3CC3)CC2)CN1c1cccnc1`, with -1.69%; and `Fc1ccc(CN2CCC3(CC2)CC(c2cccnc2)CO3)cc1` (stereo unspecified), with -4.85%.
